Screening results deposited in PubChem BioAssay by Broad Institute.
E-selectin induc: induces E-selectin expression in human endothelial cells; AID 686992; HUVEC E-selectin immunofluorescence imaging; normalized: neutral wells 0, TNF-alpha wells 100; 260,000 tested, 0.37% active; activation, % at 7.58 µM;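 active = mean E-selectin-positive cell signal at least 10% of the positive control, reached in at least 60% of replicates, without over 20% cell loss; inconclusive = no rule given, readout overlaps actives, possibly toxicity-flagged; inactive = the rest, including those meeting only one limit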
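System: HUVEC / Compound: single concentration / Signal: immunofluorescence imaging / Read-out: percent E-selectin-positive cells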
ERAP1 HTS inh: blocks human ERAP1 aminopeptidase activity. Q9NZ08. recombinant ERAP1, Leu-AMC fluorescence, 60 min. inhibition, % at 10.7 µM. 340,000 tested, 0.15% active;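 active = mean replicate inhibition of at least 30%, or all replicates individually reaching that 30% level; inactive = mean below 30% and not every replicate reaching it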;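 also: 0% = neutral control wells and 100% = L-leucinethiol positive control wells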
Target sequence (Q9NZ08 whole entry, looked up): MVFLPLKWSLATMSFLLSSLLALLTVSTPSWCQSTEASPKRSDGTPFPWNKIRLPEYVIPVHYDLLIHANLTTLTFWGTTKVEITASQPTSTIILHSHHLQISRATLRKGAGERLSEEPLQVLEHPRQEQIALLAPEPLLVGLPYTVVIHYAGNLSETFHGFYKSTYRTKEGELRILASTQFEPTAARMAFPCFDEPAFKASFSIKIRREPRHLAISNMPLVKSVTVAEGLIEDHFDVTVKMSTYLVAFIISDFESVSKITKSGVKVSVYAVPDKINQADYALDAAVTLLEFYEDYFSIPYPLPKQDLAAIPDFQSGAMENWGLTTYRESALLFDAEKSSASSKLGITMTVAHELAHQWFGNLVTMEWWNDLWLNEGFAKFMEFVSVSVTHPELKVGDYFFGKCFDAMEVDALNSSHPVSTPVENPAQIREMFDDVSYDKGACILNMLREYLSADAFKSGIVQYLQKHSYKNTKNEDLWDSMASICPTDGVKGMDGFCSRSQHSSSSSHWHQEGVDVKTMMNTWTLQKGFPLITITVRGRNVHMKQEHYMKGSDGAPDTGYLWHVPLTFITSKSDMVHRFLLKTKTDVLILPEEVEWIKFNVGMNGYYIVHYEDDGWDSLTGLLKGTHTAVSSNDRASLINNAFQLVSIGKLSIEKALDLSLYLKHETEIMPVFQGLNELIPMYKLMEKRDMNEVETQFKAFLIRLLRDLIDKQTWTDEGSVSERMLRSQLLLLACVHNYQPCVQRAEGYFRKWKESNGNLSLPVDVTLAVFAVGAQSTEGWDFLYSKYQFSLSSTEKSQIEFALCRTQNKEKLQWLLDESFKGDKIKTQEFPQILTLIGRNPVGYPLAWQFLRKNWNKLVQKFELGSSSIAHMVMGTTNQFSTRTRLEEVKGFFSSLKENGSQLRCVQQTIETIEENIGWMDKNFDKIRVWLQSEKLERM
DENV2 CPE rescue: protects cells from dengue virus 2 cytopathic effect | CPE inhibition, % at 9.99 µM | AID 651640 | DENV2-infected cells, cytopathic effect rescue, plate reader | 350,000 tested, 1.7% active; in the data active = CPE inhibition above about 20%, passing the limit was not always enough; inconclusive = no clear call, values can overlap the other calls; tested in BHK-21 cells;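 also: 0% = median of neutral control wells and 100% = median of positive control wells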
CFTR F508del cor: CFTR F508del correction in bronchial cells; CFBE cells, YFP halide quenching; stimulated with forskolin plus potentiator P3; % fluorescence drop versus neutral controls; activity (quench increase), % at 7.58 µM; 350,000 tested, 0.36% active;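 active = mean added fluorescence quench of at least 8% versus neutral control, with both replicates also reaching 8%; inconclusive = only one of the mean or replicate conditions met; inactive = mean below 8% and not both replicates reaching 8%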;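 also: cells transiently co-express mutant CFTR-F508del with the halide-sensitive YFP; corrector assay measuring rescue of mutant channel to the surface after 24 h compound exposure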
FGF22 binding: binders of recombinant human FGF22 by thermal shift | Q9HCT0 | SYPRO orange fluorescence; percent of sucrose octasulfate shift, DMSO zero | activity (Tm shift, normalised), % at 9.99 µM | 340,000 tested, 1.5% active;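 active = mean Tm shift, scaled 0 neutral to 100 positive control, at about 1.3% or above, every replicate too, limit read from the data; inconclusive = no clear call, values can overlap the other calls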
Active calls of the source: *. Compounds with a hit are over-represented: about 3.7% of the library has one in this group of screens.

For CCc1cccc(C)c1NC(=O)CCCN1C(=O)NC(C)(C)C1=O the results were E-selectin induc 26.6*, ERAP1 HTS inh 2.0, DENV2 CPE rescue -8.1, CFTR F508del cor 1.1 and FGF22 binding 0.2.
`CCS(=O)(=O)N1CCC2(CC1)OCCN2S(=O)(=O)c1ccccc1` gave E-selectin induc -0.3, ERAP1 HTS inh -0.8, DENV2 CPE rescue 39.2*, CFTR F508del cor -0.1 and FGF22 binding -0.2.
`C[C@H]1CN([C@@H](C)CO)C(=O)c2c(c3ccccc3n2C)-c2ccccc2CO[C@@H]1CN(C)Cc1cccc2c1OCCCO2` gave ERAP1 HTS inh -1.2, DENV2 CPE rescue 13.3, CFTR F508del cor 1.3 and FGF22 binding -0.8.
Screening O=C(NCCc1ccccc1)[C@H]1N[C@H]2c3ccc(-c4ccc(F)cc4)c(=O)n3C[C@H]2[C@@H]1CO returned E-selectin induc -0.1, ERAP1 HTS inh 9.4, DENV2 CPE rescue 7.9, CFTR F508del cor -0.5 and FGF22 binding 0.3.
Screening C[C@H]1CN([C@@H](C)CO)C(=O)c2cc(NS(=O)(=O)c3ccc(F)cc3)ccc2O[C@H]1CN(C)CC1CCCCC1 returned E-selectin induc 1.4, ERAP1 HTS inh -2.8, DENV2 CPE rescue -3.8, CFTR F508del cor 1.3 and FGF22 binding -0.6.
Screening COc1cc2c3c(c1OC)-c1cc4c(cc1CC3(C#N)N(C(=O)c1ccccc1)CC2)OCO4 (stereo not drawn) returned E-selectin induc 0.0, ERAP1 HTS inh -2.8, DENV2 CPE rescue 0.3, CFTR F508del cor 1.1 and FGF22 binding 43.0*.
`C/C=C/c1ccc2c(c1)O[C@H](CN(C)C(=O)CC)[C@@H](C)CN([C@H](C)CO)S2(=O)=O` gave E-selectin induc 73.8*, ERAP1 HTS inh -1.5, DENV2 CPE rescue -10.1, CFTR F508del cor 2.8 and FGF22 binding 0.1.
`C[C@@H]1CN([C@@H](C)CO)C(=O)c2cc(NC(=O)CCCCCC(=O)Nc3ccccc3N)ccc2O[C@H]1CN(C)S(=O)(=O)c1ccc(F)cc1` gave E-selectin induc -2.9, ERAP1 HTS inh 3.9, DENV2 CPE rescue -2.1, CFTR F508del cor 0.9 and FGF22 binding -0.5.
Screening COc1ccc(CCN2CC(C(=O)NCCc3cccnc3)CCC2=O)cc1 (stereo not drawn) returned E-selectin induc -0.2, ERAP1 HTS inh -5.2, DENV2 CPE rescue -3.4, CFTR F508del cor -0.7 and FGF22 binding 0.0.
CCOC(=O)c1c[nH]c2nc(C)ccc2c1=O was read as ERAP1 HTS inh -0.4, DENV2 CPE rescue 3.8, CFTR F508del cor 4.0 and FGF22 binding 43.1*.
Screening O=C(Nc1ccc(Cl)cc1)Nc1ccccc1NS(=O)(=O)c1cccs1 returned E-selectin induc 0.6, ERAP1 HTS inh -11.7, DENV2 CPE rescue 2.6, CFTR F508del cor -0.9 and FGF22 binding -0.4.
For C[C@@H]1CN([C@H](C)CO)C(=O)c2cc(NS(=O)(=O)c3cn(C)cn3)ccc2O[C@@H]1CN(C)CC1CC1 the results were E-selectin induc -0.2, ERAP1 HTS inh -0.3, DENV2 CPE rescue 7.3, CFTR F508del cor -0.1 and FGF22 binding 0.0.
`Cc1nc(Cl)sc1C(=O)Nc1cc(F)cc(F)c1` gave E-selectin induc -0.1, ERAP1 HTS inh -0.5, DENV2 CPE rescue 5.4, CFTR F508del cor 2.3 and FGF22 binding 0.1.
For CCCC#Cc1ccc2c(c1)O[C@H](CN(C)C(=O)c1ccncc1)[C@H](C)CN([C@@H](C)CO)S2(=O)=O the results were E-selectin induc 0.3, ERAP1 HTS inh 0.2, DENV2 CPE rescue 10.1, CFTR F508del cor 3.2 and FGF22 binding 0.2.
For CO[C@H]1CN(C)C(=O)c2ccc(NC(=O)NC(C)C)cc2OC[C@H](C)N(Cc2cncnc2)C[C@H]1C the results were E-selectin induc -0.1 and CFTR F508del cor -0.4.
Screening CCCNC(=O)N1[C@H](CO)[C@@H](c2ccc(C3=CCCC3)cc2)[C@@H]1CN(C)C(C)=O returned E-selectin induc 0.2, DENV2 CPE rescue -4.6 and CFTR F508del cor 8.1*.
Screening CCN(c1ccccc1)S(=O)(=O)c1ccc(OC)c(NC(=O)C2CCC2)c1 returned ERAP1 HTS inh -2.5, DENV2 CPE rescue 67.5*, CFTR F508del cor 4.2 and FGF22 binding 0.1.
